Results taken from paper PMC6437812 (ChemistryOpen, 2019).

What was measured:
[1] = test system: HER2; test: Western blot of Hsp90 client protein HER2 in SK-BR-3 cells; format: cell-based, human; conditions: 20 μM, 12 h
Summary of the method: (§1)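 SK‐BR‐3 cells (DMEM, 10 % FBS) were exposed to test compound at 20 μM for 12 h, washed in ice-cold PBS and lysed in SDS sample buffer. Equal lysate amounts went through SDS‐PAGE and PVDF transfer, with blocking in 5 % milk/TBST pH 7.6. Primary antibodies were applied overnight at 4 °C and secondary antibodies 2 h at room temperature. Detection was by ECL.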

[2] = biological target: recombinant human full-length Hsp90α (Homo sapiens, UniProt P07900); test: FP assay, competition with FITC-GM; format: binding
[3] = test system: breast cancer SK-BR-3 cell line; test: SRB anti-proliferative assay, SK-BR-3; format: cell-based; conditions: Homo sapiens, SK-BR-3, 120 h, read-out: SK-BR-3 (IC50±SD, μM) for 120 h
Summary of the method: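 Cells from ATCC, grown in DMEM with 10 % FBS at 37 °C and 5 % CO2. Seeded in 96-well plates overnight, then exposed to increasing concentrations in triplicate for 72 h, or for a prolonged 120 h. Growth was read by sulforhodamine B staining at OD 510 nm. IC50 came from curve fitting.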

[4] = test system: A549 and SK-BR-3 cell lines; test: Autophagy observed under the microscope; format: cell-based, human; conditions: 10 μM
[5] = test system: Hsp72; test: Western blot of Hsp72; format: cell-based, human; conditions: SK-BR-3 cells, 20 μM, 12 h
Summary of the method: as §1

| SMILES | expression of HER2 [1] | further results |
| --- | --- | --- |
| Cc1cc(C)n(-c2nc(NN=Cc3c[nH]c4ccccc34)nc(Nc3ccc(Br)cc3)n2)n1 [Compound A1, 4‐(2‐((1H‐indol‐3‐yl)methylene)hydrazinyl)‐N‐(4‐bromophenyl)‐6‐(3,5‐dimethyl‐1H‐pyrazol‐1‐yl)‐1,3,5‐triazin‐2‐amine] | obviously reduced | competition with FITC-GM for binding to Hsp90α [2]: failed to compete; IC50 [3]: 10.8 ± 1.3 µM; induction of autophagy [4]: little autophagy was induced |
| Brc1ccc(Nc2nc(NCc3ccccc3)nc(NCc3ccccc3)n2)cc1 [Compound A25] | obviously reduced |  |
| Brc1ccc(Nc2nc(N/N=C\c3c[nH]c4ccccc34)nc(Nc3ccccc3)n2)cc1 [Compound A16] | obviously reduced |  |
| COC1=C2C[C@@H](C)C[C@H](OC)[C@H](O)[C@@H](C)/C=C(\C)[C@H](OC(N)=O)[C@@H](OC)/C=C\C=C(/C)C(=O)NC(=CC1=O)C2=O [GM, geldanamycin] |  | induction of Hsp72 [5]: induced |
| NNc1nc(NCc2ccccc2)nc(Nc2ccc(Br)cc2)n1 [Compound A22] | obviously reduced |  |
| CCCNc1nc(NCCC)nc(Nc2ccc(Br)cc2)n1 [Compound A24] | obviously reduced |  |
| NNc1nc(Nc2ccccc2)nc(Nc2ccc(Br)cc2)n1 [Compound A20] | obviously reduced |  |
